Data as given in ChEMBL document CHEMBL1139222, “Discovering potassium channel blockers from synthetic compound database by using structure-based virtual screening in conjunction with electrophysiological assay” (J Med Chem, 2007).
Activity calls are given as the source filed them. No cut-off for these calls is given here.

Key:
[1] = species: Rattus norvegicus; assay: Selectivity for inhibition of delayed rectifier potassium current over inhibition of fast transient potassium current at potassium channel in Sprague-Dawley rat hippocampal neurons; type: tissue-based; conditions: Hippocampus
[2] = test system: Hippocampus; assay: Inhibition of fast transient potassium current in Sprague-Dawley rat hippocampal neurons at 100 uM by whole cell voltage clamp method; type: functional
In short: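 In the primary screen, 100 µM compound was dissolved in external solution and delivered by rapid solution changer to dissociated CA1 pyramidal neurons from 5- to 9-day-old Sprague-Dawley rats. Whole-cell voltage clamp was run at 21-23 °C, with series resistance compensated 75-85% and online leak subtraction. Fast transient K+ current (IA) was measured as peak amplitude.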

[3] = test system: Hippocampus; assay: Inhibition of delayed rectifier potassium current in Sprague-Dawley rat hippocampal neurons at 300 uM; type: functional, tissue-based
In short: (§1)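 IK was recorded by whole-cell voltage clamp (21-23 °C, 3-4 MΩ KCl-based pipettes) in dissociated CA1 pyramidal neurons from 5- to 9-day-old Sprague-Dawley rats. Compound was applied intracellularly at the stated concentration. IK amplitude was measured at 300 ms latency, normalized and followed over time after application. Values are mean ± SEM, n = 5.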

[4] = test system: Hippocampus; assay: Inhibition of delayed rectifier potassium current in Sprague-Dawley rat hippocampal neurons at 10 uM; type: functional, tissue-based; in short: as §1
[5] = Blockade of voltage-gated potassium channel assessed as inhibition of fast transient potassium current in Sprague-Dawley rat hippocampal neurons by whole cell voltage clamp method; type: tissue-based; conditions: Hippocampus
In short: (§2)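 CA1 pyramidal neurons were acutely dissociated from 5- to 9-day-old Sprague-Dawley rats (500 µm minislices, protease XXIII 3 mg/mL, 32 °C, 8 min). Whole-cell voltage clamp was run at 21-23 °C with KCl 140 mM pipettes and leak subtraction. Compound was applied externally by rapid solution changer across a concentration range. IA was read as peak amplitude and IK at 300 ms latency. IC50 came from concentration-response curve fitting.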

[6] = Blockade of voltage-gated potassium channel assessed by inhibition of delayed rectifier potassium current in Sprague-Dawley rat hippocampal neurons by whole cell voltage clamp method; type: tissue-based; conditions: Hippocampus; in short: as §2
[7] = test system: Hippocampus; assay: Inhibition of delayed rectifier potassium current in Sprague-Dawley rat hippocampal neurons at 1 mM; type: functional, tissue-based
In short: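 CA1 pyramidal neurons acutely dissociated from 5- to 9-day-old Sprague-Dawley rats (protease XXIII 3 mg/mL, 32 °C, 8 min). Whole-cell voltage clamp at 21-23 °C, 3-4 MΩ electrodes with KCl pipet solution, 75-85% series-resistance compensation, online leak subtraction. Compound dissolved in external solution and delivered by rapid solution changer. IK amplitude read at 300 ms latency.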

[8] = test system: Hippocampus; assay: Inhibition of delayed rectifier potassium current in Sprague-Dawley rat hippocampal neurons at 100 uM; type: functional, tissue-based; in short: as §1
[9] = test system: Hippocampus; assay: Inhibition of delayed rectifier potassium current in Sprague-Dawley rat hippocampal neurons at 30 uM; type: functional, tissue-based; in short: as §1

Row | SMILES | Ratio IC50 [1] | inhibition at 100 µM [2] [%] | Activity [3] | Activity [4] | IC50 [5] [µM] | IC50 [6] [µM] | Activity [7] | Activity [8] | Activity [9]
1 | Cc1ccc(S(=O)(=O)NCCOCCOCCOCCNS(=O)(=O)c2ccc(C)cc2)cc1 | 13.3 | 63 | inactive | inactive | 28 | 2.1 |  |  | 
2 | COc1ccc2c(CCN)c[nH]c2c1 |  | 10 |  |  | 524 | 972 | inactive |  | 
3 | O=S(=O)(CCN1CCN(Cc2ccccc2)CC1)c1ccc(Cl)cc1 | 16.3 | 11 |  |  | 980 | 60 |  | inactive | 
4 | NC(COc1ccccc1)c1ccc2c(c1)OCCO2 (stereo not given) | 11 | 20 |  |  | 737 | 67 |  | inactive | 
5 | NCCNS(=O)(=O)c1cccc2c(Cl)cccc12 | 6.9 | 27 |  |  | 124 | 18 |  |  | inactive
6 | Cc1nc(-c2cccnc2)nc(NCCN)c1Cl | 2.9 | 9 | inactive |  | 244 | 83 |  |  | 
